According to ChEMBL document CHEMBL1124963, “Antifolate and antibacterial activities of 5-substituted 2,4-diaminoquinazolines” (J Med Chem, 1990):

How the values were obtained:
[1] = Partition coefficient (logP); format: physicochemical; conditions: octanol/water
Escherichia coli = assay: Antibacterial activity (10 e-6 log (1/MIC) towards Escherichia coli; format: functional
Summary of the method: (§1)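 Two-fold serial dilution: each compound prepared as a series of solutions differing by a factor of two, each added to a fixed amount of previously prepared test culture, incubated at 37 °C overnight.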

Staphylococcus aureus = assay: Antibacterial activity (10 e-6 log (1/MIC) towards Staphylococcus aureus; format: functional; summary of the method: as §1
[2] = Dissociation constant was determined using UV method; format: physicochemical
Summary of the method: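 UV spectrophotometric method. Aqueous stock of compound in distilled water, diluted into 0.01 M NaOH (pH ~12) and 0.001 M HCl (pH ~3) to pick an analytical wavelength from the difference spectrum. Five to seven KH2PO4/borax buffers bracketing the estimated pKa, pH measured at 25 °C. Absorbance read in a 1.0-cm cell at 25.0 °C against buffer. Separate values averaged with SD to give the concentration pKa.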

[3] = Acute toxicity determined in mice by an LD50 test when administered intraperitoneally; format: organism-based; conditions: mouse, in vivo, ip
[4] = Acute toxicity determined in mice by an LD50 test when administered perorally; format: organism-based; conditions: mouse, in vivo, po
[5] = Acute toxicity determined in mice by an LD50 test when administered peritoneally; format: organism-based; conditions: mouse, in vivo, ip

logP [1] | Log 1/MIC (Escherichia coli) | Log 1/MIC (Staphylococcus aureus) | SMILES | pKa [2] | LD50 [3] [mg/kg] | LD50 [4] [mg/kg] | LD50 [5] [mg/kg]
2.05 | 0.8 | -0.1 | CC(C)Oc1cccc2nc(N)nc(N)c12 |  |  |  | 
2.26 | 1.1 | 0.2 | CCCOc1cccc2nc(N)nc(N)c12 |  |  |  | 
2.14 | <-0.5 | <-0.5 | Nc1nc(N)c2c(S(=O)(=O)c3ccccc3)cccc2n1 |  |  |  | 
2.82 | 0.8 | 1 | Nc1nc(N)c2c(OCc3ccccc3)cccc2n1 |  |  |  | 
0.3 | 0.3 | <0.2 | Nc1nc(N)c2c(N)cccc2n1 |  |  |  | 
1.81 | 2.2 | 0 | CSc1cccc2nc(N)nc(N)c12 |  |  |  | 
1.01 | 0.7 | 1.3 | Nc1nc(N)c2ccccc2n1 | 8.08 |  |  | 
2.85 |  |  | CCCSc1cccc2nc(N)nc(N)c12 |  |  |  | 
2.81 | 0.6 | 0.4 | CCCCOc1cccc2nc(N)nc(N)c12 |  |  |  | 
 | 0 | 1.1 | CCCCCCOc1cccc2nc(N)nc(N)c12 |  |  |  | 
 | < -0.6 | < -0.6 | Nc1nc(N)c2c(Sc3ccccc3)cccc2n1 |  |  |  | 
 | <-0.7 | -0.7 | Nc1nc(N)c2c(O)cccc2n1 |  |  |  | 
 | 1.3 | 1.3 | Nc1nc(N)c2c(CCc3ccccc3)cccc2n1 |  |  |  | 
1.69 | 2.6 | 0.6 | CCc1cccc2nc(N)nc(N)c12 |  |  |  | 
2.27 | 2 | -0.1 | CCSc1cccc2nc(N)nc(N)c12 | 7.87 |  |  | 
2.78 | 0.2 | 0 | Nc1nc(N)c2c(Oc3ccccc3)cccc2n1 |  |  |  | 

The remaining lines, values behind:

SMILES | logP [1] | Log 1/MIC (Escherichia coli) | Log 1/MIC (Staphylococcus aureus) | pKa [2] | LD50 [3] [mg/kg] | LD50 [4] [mg/kg] | LD50 [5] [mg/kg]
Nc1nc(N)c2c(N3CCCCC3)cccc2n1 | 2.66 |  |  |  |  |  | 
Nc1nc(N)c2c(Cl)cccc2n1 | 1.72 | 2.1 | 1.2 | 7.22 | 100 |  | 
CCCNC(=O)c1cccc2nc(N)nc(N)c12 | 0.83 | <-0.6 | <-0.6 |  |  |  | 
Nc1nc(N)c2c(N3CCOCC3)cccc2n1 | 1.11 | -0.6 | -0.6 |  |  |  | 
Nc1nc(N)c2c(I)cccc2n1 | 2.12 | 1.7 | 0.4 |  |  | ~500 | 
CS(=O)(=O)c1cccc2nc(N)nc(N)c12 | 0.63 | <-0.6 | <-0.6 |  |  |  | 
COC(=O)c1cccc2nc(N)nc(N)c12 |  | -0.1 | -0.6 |  | 68 |  | 
Nc1nc(N)c2c(F)cccc2n1 | 1.19 | 1.7 | 1.4 | 7.44 | 100 | 489 | 
Nc1nc(N)c2c(Br)cccc2n1 | 1.91 | 2.2 | 1.5 |  |  | 271 | 
NC(=O)c1cccc2nc(N)nc(N)c12 | -0.33 | -0.6 | <-0.7 | 7.22 |  |  | 
CN(C)c1cccc2nc(N)nc(N)c12 | 1.65 | -0.4 | -0.5 |  |  |  | 
COc1cccc2nc(N)nc(N)c12 | 1.18 | 2.1 | 1 | 8.32 | 137 | ~500 | 
CCOc1cccc2nc(N)nc(N)c12 | 1.69 | 1.7 | 0.2 |  | ~100 |  | 
Cc1cccc2nc(N)nc(N)c12 | 1.26 | 1.7 | 0.5 | 8.19 | ~100 |  | 
Nc1ncnc2ccccc12 [4-AMINOQUINAZOLINE] |  |  |  |  | 205 |  | 584
Nc1nc(N)c2c([N+](=O)[O-])cccc2n1 | 1.19 | <0.5 | 0 | 6.24 |  |  | 
